Measurements taken from article PMC2687631 (Yonsei Medical Journal, 2006).

Tests used:
hPTH/PTHrp receptor = details: LLC-PK cells stably expressing a high level of the hPTH/PTHrp receptor; cited from earlier work
mice = details: cited from earlier work
animals and humans = details: cited from earlier work
ovariectomized rat model = assay: Femoral length and cross-sectional diameter at mid-diaphysis; type: in vivo, Sprague-Dawley rats; details: ovx rats, subcutaneous for 5 weeks; p<0.05 vs. OVX
Outline: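 Female Sprague-Dawley rats were ovariectomized at 10 weeks (sham group unoperated), left untreated for 4 weeks, then dosed daily s.c. for 5 weeks with test compound (30 nM/kg), rhPTH(1-84) (8 nM/kg) or 0.9% saline vehicle, seven per group. Left femur length (greater trochanter to intercondylar fossa) and mid-diaphysis AP/ML diameters measured by digital caliper. Means and SD; ANOVA with Bonferroni.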

PTH (1-14): N-terminal fragment 1-14 of parathyroid hormone (SVSEIQLMHNLGKH; Parathyroid hormone; UniProt P01270 32-45, looked up, fragment)
cAMP formation relative to PTH (1-34) (hPTH/PTHrp receptor): about 10^-3 folds

PTH (1-31): PTH (1-31) fragment
Potency in stimulating bone resorption parameters vs PTH (1-34) (mice): less potent
Potency on bone formation vs PTH (1-34) (mice): as potent as PTH (1-34)

B1: PTH: parathyroid hormone, low dose, intermittently administered (protein, UniProt P01270 32-115, looked up)
Parathyroid hormone: SVSEIQLMHNLGKHLNSMERVEWLRKKLQDVHNFVALGAPLAPRDAGSQRPRKKEDNVLVESHEKSLGEADKADVNVLTKAKSQ
modifications: Parathyroid hormone
Anabolic effect / bone mass (in words) (animals and humans): significant increase in bone mass

B2: rhPTH (1-84): recombinant human PTH (1-84), donated by the Mogam Biotechnology Research Institute (protein, UniProt P01270 32-115, looked up)
Parathyroid hormone: SVSEIQLMHNLGKHLNSMERVEWLRKKLQDVHNFVALGAPLAPRDAGSQRPRKKEDNVLVESHEKSLGEADKADVNVLTKAKSQ
modifications: Parathyroid hormone
Femoral length (in words) (ovariectomized rat model): significantly increased length
